Assay results of several laboratories.
Lines come from different studies, so protocols differ.
Target: SRSF protein kinase 1 (SRPK1, Homo sapiens, UniProt Q96SB4)

Cc1cc(NC(=O)c2cccc3cc(-c4cccc5[nH]nc(N)c45)ccc23)ccc1F — activity vs control (enzyme activity; inhibitor; 0.1 µM): 98%
Oc1cccc(-c2nc(N3CCOCC3)c3oc4ncccc4c3n2)c1 — remaining activity (enzyme activity; inhibitor; 10 µM): 116%
COc1cc2ncnc(Nc3ccc(F)c(Cl)c3)c2cc1OCCCN1CCOCC1 — remaining signal (cell-free assay; 0.5 µM): 98.3%
CCN(CC)CCNC(=O)c1c(C)[nH]c(/C=C2\C(=O)Nc3ccc(F)cc32)c1C — inhibition (enzyme activity; inhibitor; 10 µM): 9%
CCOc1cc(-c2nncn2C)ccc1Nc1ncc2cc(C)nc(NCC(C)(C)C)c2n1 — inhibition (enzyme activity; inhibitor; FRET; 1 µM): < 15%
CO[C@H]1CC[C@H](CNc2ccc(S(=O)(=O)NC(=O)c3ccc(N4CCN(CC5=C(c6ccc(Cl)cc6)CC(C)(C)CC5)CC4)cc3Oc3cnc4[nH]ccc4c3)cc2[N+](=O)[O-])CC1 — remaining binding (cell-free assay; competition with immobilised ligand; 1 µM): 96%
COc1cc2ncnc(Nc3ccc(Oc4ccccc4)cc3C)c2cc1OC — inhibition (enzyme activity; inhibitor; 1 µM): 0%
CC(C)(O)[C@H]1CC[C@H](Nc2ccc3ncc(-c4cccc(C(F)(F)F)c4)n3n2)CC1 — remaining activity (enzyme activity; inhibitor; 1 µM): 100%
Nc1nc(NC2CCCCC2)sc1C(=O)c1ccccc1 — remaining activity (enzyme activity; inhibitor; 10 µM): 93%
Nc1ncnc2occ(-c3ccc(NC(=O)Nc4cc(C(F)(F)F)ccc4F)cc3)c12 — remaining signal (cell-free assay; inhibitor; 20 µM): 59%
COc1cccc2c(NCc3ccccc3)nc(-n3c(N)nc4ccccc43)nc12 — inhibition (target engagement in cells; inhibitor; chemoproteomics; 20 mM): 5.7%
CNC(=O)c1ccc(Nc2ncc(C(F)(F)F)c(NCc3nccnc3N(C)S(C)(=O)=O)n2)cc1 — remaining binding (cell-free assay; competition with immobilised ligand; 0.1 µM): 51%
CCCOc1ccc(OC)c(F)c1C(=O)c1ccc(C(=O)N[C@@H]2CNC[C@H]2NC(=O)c2ccc3[nH]ncc3c2)cc1 — remaining activity (enzyme activity; inhibitor; 10 µM): 97%
O=C(Nc1cnn(-c2csc(C(=O)NC3COC3)c2)c1)Nc1c(F)cccc1Cl — remaining activity (enzyme activity; inhibitor; 5 µM): 104%
Cc1ccc(C(=O)Nc2ccc(CN3CCN(C)CC3)c(C(F)(F)F)c2)cc1C#Cc1cnc2cccnn12 — remaining activity (enzyme activity; inhibitor; 23.5 nM): 98%
FC(F)(F)Oc1cccc(-c2cnc3ccc(-c4ccncc4)nn23)c1 — activity vs control (enzyme activity; inhibitor; radiometric; 1 µM): 95%
COc1cc(/C=C/C(=O)CC(=O)/C=C/c2ccc(O)c(OC)c2)ccc1O — activity vs control (enzyme activity; inhibitor; 1 µM): 57%
Cc1ccc(NC(=O)c2ccc(CN3CCN(C)CC3)cc2)cc1Nc1nc(-c2cccnc2)cs1 — remaining signal (cell-free assay; 0.5 µM): 98.9%
CC(C)(C)c1nc(-c2cccc(NS(=O)(=O)c3c(F)cccc3F)c2F)c(-c2ccnc(N)n2)s1 — remaining activity (enzyme activity; inhibitor; radiometric; 1 µM): 105%
O=S(=O)(NC1CCC(c2cc(F)ccc2F)(S(=O)(=O)c2ccc(Cl)cc2)CC1)C(F)(F)F (stereo not shown) — remaining binding (cell-free assay; competition with immobilised ligand; 1 µM): 100%
CN(c1ncccc1CNc1nc(Nc2ccc3c(c2)CC(=O)N3)ncc1C(F)(F)F)S(C)(=O)=O — inhibition (enzyme activity; inhibitor; 1 µM): 33.5%
CNC(=O)c1cc(Oc2ccc(NC(=O)Nc3ccc(Cl)c(C(F)(F)F)c3)cc2)ccn1 — inhibition (enzyme activity; inhibitor; 0.3 µM): -2%
O=C1NC(=O)c2cc(Nc3ccc(F)cc3)c(Nc3ccc(F)cc3)cc21 — remaining signal (cell-free assay; 0.5 µM): 102%
Nc1nc(Nc2ccccc2)sc1C(=O)c1c(F)cccc1F — remaining activity (enzyme activity; inhibitor; 10 µM): 6%
Cc1c[nH]c2nccc(Oc3c(F)cc(Nc4cc(Cl)nc(N)n4)cc3F)c12 — remaining binding (cell-free assay; competition with immobilised ligand; 0.1 µM): 100%
Cc1ccc(Nc2nccc(N(C)c3ccc4c(C)n(C)nc4c3)n2)cc1S(N)(=O)=O — inhibition (enzyme activity; inhibitor; 0.3 µM): -7%
O=C(Nc1ccc(Oc2ccc(F)cc2)cc1)N1CCc2ncccc2[C@H]1c1ccc(F)cc1 — remaining binding (cell-free assay; competition with immobilised ligand; 1 µM): 94%
c1ccc(CNc2nc(N3CCOc4ccccc43)nc3c2CCCC3)cc1 — inhibition (target engagement in cells; inhibitor; chemoproteomics; 20 mM): 4.3%
C[C@@H]1CN(c2cc(-c3nn(C)c4ccc(OC5(C)CC5)cc34)ncn2)C[C@H](C)O1 — remaining binding (cell-free assay; competition with immobilised ligand; 1 µM): 88%
O=C(Nc1cnn(-c2csc(C(=O)NC3COC3)c2)c1)Nc1ccccc1Cl — remaining activity (enzyme activity; inhibitor; 5 µM): 98.7%
CC(=O)N1CCC(c2ccc(C(=O)NC(=N)N)cc2C(F)(F)F)CC1 — remaining binding (cell-free assay; competition with immobilised ligand; 1 µM): 86%
O=C1Nc2ccc(Cl)cc2C1=Cc1cc(Cl)c(O)c(Cl)c1 — remaining signal (cell-free assay; 0.5 µM): 106%
O=C(NCCCC1CCCCC1)c1ccc(CNC(=O)c2cnn(-c3ccccc3)c2C(F)(F)F)cc1 — remaining binding (cell-free assay; competition with immobilised ligand; 0.1 µM): 95%
COc1cc(Nc2cnc(C#N)c(O[C@H](C)CN(C)C)n2)ncc1-c1cnn(C)c1 — remaining activity (enzyme activity; inhibitor; radiometric; 10 µM): 88%
